Laboratory results taken from ChEMBL document CHEMBL2417493, “Novel cycloalkylthiophene-imine derivatives bearing benzothiazole scaffold: synthesis, characterization and antiviral activity evaluation” (Bioorg Med Chem Lett, 2013).
Converted amounts (≈) assume the structure as drawn. The source made the active and inactive calls. The rule behind the calls is not given here.

Experiments:
Influenza A virus [1] = test: Antiviral activity against influenza A virus H1N1 infected in dog MDCK cells assessed as inhibition of virus-induced cytopathogenicity at 32 ug/ml after 48 hrs by crystal violet staining method; assay type: functional, organism-based
Summary of the method: (§1)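 Single-concentration screen with these pairings: RD/EV71, HepG2/CVB5, HeLa/ADV7, MDCK/H1N1. Cells were infected and kept 48 h in the presence of compound at one fixed concentration; some EV71 tests used the lower level. Inhibition of virus proliferation was read by crystal violet staining.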

unidentified adenovirus [2] = test: Antiviral activity against Adenovirus type 7 infected in human HeLa cells assessed as inhibition of virus-induced cytopathogenicity at 32 ug/ml after 48 hrs by crystal violet staining method; assay type: functional; conditions: for inhibition at 32 µg/mL: type 7, HeLa; summary of the method: as §1
Coxsackievirus B5 [3] = test: Antiviral activity against Coxsackievirus B5 infected in human HepG2 cells assessed as inhibition of virus-induced cytopathogenicity at 32 ug/ml after 48 hrs by crystal violet staining method; assay type: functional; conditions: for inhibition at 32 µg/mL: Enterovirus B, HepG2, 48 h; summary of the method: as §1
Enterovirus [4] = test: Antiviral activity against Enterovirus 71 infected in human rhabdomyosarcoma cells assessed as inhibition of virus-induced cytopathogenicity at 32 ug/ml after 48 hrs by crystal violet staining method; assay type: functional; conditions: for inhibition at 32 µg/mL: Enterovirus, 71, 48 h; summary of the method: as §1
Influenza A virus [5] = test: Antiviral activity against influenza A virus H1N1 infected in dog MDCK cells assessed as inhibition of virus-induced cytopathogenicity after 48 hrs by crystal violet staining method; assay type: functional, organism-based
Summary of the method: (§2)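 Virus–cell pairings were EV71 in RD, CVB5 in HepG2, ADV7 in HeLa and influenza A H1N1 in MDCK. Compounds were added […], and total infectivity was read by crystal violet staining. EC50 is the concentration reducing viral replication by 50%. Values are mean SD of three independent experiments.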

[6] = Selectivity index, ratio of CC50 for human HeLa cells to EC50 for Adenovirus type 7 infected in human HeLa cells; assay type: toxicity, cell-based; conditions: read-out: Ratio CC50/EC50
Summary of the method: (§3)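 Antiviral pairings were EV71 in RD cells, CVB5 in HepG2 cells and ADV7 in HeLa cells. Compounds were added […], and total infectivity was read by crystal violet staining. EC50 is the concentration that cut viral replication by 50%. CC50 came from MTT relative to 0.1% DMSO mock control. SI = CC50/EC50. Data are from three independent experiments.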

unidentified adenovirus [7] = test: Antiviral activity against Adenovirus type 7 infected in human HeLa cells assessed as inhibition of virus-induced cytopathogenicity after 48 hrs by crystal violet staining method; assay type: functional, organism-based; conditions: for EC50: unidentified adenovirus, type 7, HeLa, 48 h; summary of the method: as §2
[8] = Cytotoxicity against human HeLa cells after 72 hrs by MTT assay; assay type: cell-based
Summary of the method: (§4)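 MTT assay on RD (rhabdomyosarcoma), HepG2 and HeLa cell lines. CC50 is the concentration that cut cell viability by 50% relative to 0.1% DMSO-treated mock-control cells. Values are mean and SD of three independent experiments.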

[9] = Selectivity index, ratio of CC50 for human HepG2 cells to EC50 for Coxsackievirus B5 infected in human HepG2 cells; assay type: toxicity, cell-based; conditions: read-out: Ratio CC50/EC50; summary of the method: as §3
Coxsackievirus B5 [10] = test: Antiviral activity against Coxsackievirus B5 infected in human HepG2 cells assessed as inhibition of virus-induced cytopathogenicity after 48 hrs by crystal violet staining method; assay type: functional, organism-based; conditions: for EC50: Enterovirus B, HepG2, 48 h; summary of the method: as §2
[11] = Cytotoxicity against human HepG2 cells after 72 hrs by MTT assay; assay type: cell-based; summary of the method: as §4
[12] = Selectivity index, ratio of CC50 for human rhabdomyosarcoma cells to EC50 for Enterovirus 71 infected in human rhabdomyosarcoma cells; assay type: toxicity; conditions: read-out: Ratio CC50/EC50; summary of the method: as §3
Enterovirus [13] = test: Antiviral activity against Enterovirus 71 infected in human rhabdomyosarcoma cells assessed as inhibition of virus-induced cytopathogenicity after 48 hrs by crystal violet staining method; assay type: functional, organism-based; conditions: for EC50: Enterovirus, 71, 48 h; summary of the method: as §2
[14] = Cytotoxicity against human rhabdomyosarcoma cells after 72 hrs by MTT assay; assay type: cell-based, Rhabdomyosarcoma cell; summary of the method: as §4
Enterovirus [15] = test: Antiviral activity against Enterovirus 71 infected in human rhabdomyosarcoma cells assessed as inhibition of virus-induced cytopathogenicity at 16 ug/ml after 48 hrs by crystal violet staining method; assay type: functional; conditions: Enterovirus, 71, 48 h; summary of the method: as §1

Row | SMILES | inhibition (Influenza A virus [1]) | inhibition at 32 µg/mL (unidentified adenovirus [2]) [%] | inhibition at 32 µg/mL (Coxsackievirus B5 [3]) [%] | inhibition (INH) (Influenza A virus [5]) [%] | selectivity ratio [6] | EC50 (unidentified adenovirus [7]) [µg/mL] | CC50 at 72 h [8] [µg/mL] | selectivity ratio [9] | EC50 (Coxsackievirus B5 [10]) [µg/mL] | CC50 at 72 h [11] [µg/mL] | selectivity ratio [12] | EC50 (Enterovirus [13]) [µg/mL] | CC50 at 72 h [14] [µg/mL] | inhibition (unidentified adenovirus [7]) | inhibition (Coxsackievirus B5 [10]) | inhibition (Enterovirus [13]) | further results
1 | C(=N\c1sc2c(c1-c1nc3ccccc3s1)CCCC2)/c1ccccc1 | Active | 60 | 60 | <50 | 26.5 | 12.5 (≈ 33.4 µM) | 333 (≈ 890 µM) | 9.3 | 32.9 (≈ 87.8 µM) | 308 (≈ 821 µM) | 4.9 | 14.2 (≈ 37.9 µM) | 71.1 (≈ 190 µM) |  |  |  | inhibition at 32 µg/mL (Enterovirus [4]): 60%
2 | Nc1sc2c(c1-c1nc3cc(Cl)ccc3s1)CCC2 |  |  |  | <50 | 7.6 | 9.8 (≈ 31.9 µM) | 75.1 (≈ 245 µM) | 10.4 | 6.4 (≈ 20.9 µM) | 67.8 (≈ 221 µM) | 46.9 | 1.2 (≈ 3.91 µM) | 59.1 (≈ 193 µM) | Dose-dependent effect | Dose-dependent effect | Dose-dependent effect | 
3 | Oc1ccccc1/C=N/c1sc2c(c1-c1nc3ccccc3s1)CCCC2 | Active | 60 | 60 | <50 | 11.1 | 10.8 (≈ 27.7 µM) | 122 (≈ 312 µM) | 20.8 | 5.4 (≈ 13.8 µM) | 114 (≈ 292 µM) | 20.3 | 2 (≈ 5.12 µM) | 42.4 (≈ 108 µM) | Dose-dependent effect | Dose-dependent effect | Dose-dependent effect | inhibition at 16 µg/mL (Enterovirus [15]): 60%
4 | Oc1ccccc1/C=N/c1sc2c(c1-c1nc3cc(Cl)ccc3s1)CCC2 | Active |  |  | <50 |  |  | 251 (≈ 610 µM) |  |  | 210 (≈ 511 µM) | 19.2 | 13.9 (≈ 33.8 µM) | 269 (≈ 655 µM) |  |  |  | inhibition (unidentified adenovirus [2]): Active; inhibition (Coxsackievirus B5 [3]): Active; inhibition (Enterovirus [4]): Active; inhibition (INH) (unidentified adenovirus [7]): <50%; inhibition (INH) (Coxsackievirus B5 [10]): <50%
5 | Fc1ccc(/C=N/c2sc3c(c2-c2nc4ccccc4s2)CCCC3)cc1 | Active | 60 | 60 | <50 | 13.1 | 21.1 (≈ 53.8 µM) | 277 (≈ 705 µM) | 33.2 | 9.7 (≈ 24.7 µM) | 324 (≈ 826 µM) | 32.8 | 6.9 (≈ 17.6 µM) | 230 (≈ 586 µM) | Dose-dependent effect | Dose-dependent effect | Dose-dependent effect | inhibition at 16 µg/mL (Enterovirus [15]): 60%
6 | NC(=O)c1ncn([C@@H]2O[C@H](CO)[C@@H](O)[C@H]2O)n1 [RIBAVIRIN] |  |  |  |  | > 15 | 27.8 (≈ 114 µM) | > 500 | > 20 | 22.3 (≈ 91.3 µM) | > 500 | > 10 | 49.2 (≈ 201 µM) | > 500 |  |  |  | 
7 | Nc1sc2c(c1-c1nc3cc(Cl)ccc3s1)CCCC2 |  |  |  | <50 | 20.9 | 5 (≈ 15.6 µM) | 107 (≈ 333 µM) | 26.7 | 3.5 (≈ 10.9 µM) | 93.7 (≈ 292 µM) | 33.7 | 1.3 (≈ 4.05 µM) | 43.5 (≈ 136 µM) | Dose-dependent effect | Dose-dependent effect | Dose-dependent effect | 
8 | Nc1sc2c(c1-c1nc3ccccc3s1)CCCC2 |  |  |  | <50 |  |  | 475 (≈ 1660 µM) | 11.9 | 14.5 (≈ 50.6 µM) | 163 (≈ 570 µM) | 17.8 | 14.1 (≈ 49.2 µM) | 253 (≈ 883 µM) |  |  |  | inhibition (INH) (unidentified adenovirus [7]): <50%
9 | Oc1ccccc1/C=N/c1sc2c(c1-c1nc3ccccc3s1)CCC2 | Active | 60 | 60 | <50 | 9.6 | 17.4 (≈ 46.2 µM) | 168 (≈ 446 µM) | 13.8 | 11.1 (≈ 29.5 µM) | 156 (≈ 414 µM) | 12.6 | 7.9 (≈ 21 µM) | 100 (≈ 266 µM) |  |  |  | inhibition at 32 µg/mL (Enterovirus [4]): 50%
